Reference: PubChem BioAssay AID439 (The Scripps Research Institute Molecular Screening Center, 2006)
Active and inactive are the calls of the source.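 The calls were made as follows: active = compounds with EC50 at or below 10 micromolar; inactive = EC50 above 10 micromolar.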

Molecular target: Sphingosine 1-phosphate receptor 3 (Homo sapiens) (UniProt Q99500)
Experiment: S1P3 receptor activation, EC50 – cell-based, NFAT-BLA reporter, dose response (AID 439)
Conditions: S1P3 NFAT-beta-lactamase reporter cells, FRET ratio
Method in brief: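 Assay system: CHO cells with human S1P3 and NFAT-BLA reporter / Compound dosing: 10 concentrations, threefold steps / Times: 4 h compound treatment, 37 °C / Detection: beta-lactamase FRET, 460 nm versus 535 nm emission ratio / Read-out: EC50 from four-parameter curve, S1P-normalized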

Chain of Sphingosine 1-phosphate receptor 3 (Homo sapiens) (Q99500 whole entry, looked up): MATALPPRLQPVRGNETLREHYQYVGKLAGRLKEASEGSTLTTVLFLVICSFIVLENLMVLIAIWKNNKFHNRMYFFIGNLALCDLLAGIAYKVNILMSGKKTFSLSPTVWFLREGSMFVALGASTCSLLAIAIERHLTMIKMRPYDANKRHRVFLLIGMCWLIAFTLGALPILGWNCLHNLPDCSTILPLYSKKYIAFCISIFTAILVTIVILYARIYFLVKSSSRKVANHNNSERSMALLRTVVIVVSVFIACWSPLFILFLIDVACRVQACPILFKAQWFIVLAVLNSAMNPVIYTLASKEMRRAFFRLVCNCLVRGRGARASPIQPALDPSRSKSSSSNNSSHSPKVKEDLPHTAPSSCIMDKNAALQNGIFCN

- EC50: inactive
Structure (SMILES): CCOC(=O)C1=C(N)OC2=C(C(=O)CCC2)C1c1ccccc1OCC (stereo unspecified)
